We go through 4 molecules from article PMC10390885 (Clinical Cancer Research, 2023).

The subject of series [1] is ER. The note with it: ER+ cell lines; preclinical studies; cited from earlier work.
Series [2] relates to postmenopausal women with ER+/HER2− locally advanced or metastatic breast cancer. Kind of series: Phase I safety: adverse events. The series is classed as in vivo, human. An outline of the steps:
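Oral tablets were given as a single lead-in dose on day −7, then once daily from day 1 in 28-day cycles. Escalation used a 3+3 design, starting at 600 mg/day with 400 mg steps, plus an expansion cohort at 1,400 mg/day. DLT window ran from day −7 through cycle 1 (35 days). AEs were graded by NCI CTCAE v4.0. All patients dosed on cycle 1 day 1 were included, summarised descriptively.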

Series [3] relates to ER. Kind of series: [18F]-fluoroestradiol. The following applies: cycle 2 day 3 vs baseline; 9 patients with FES-avid disease; 600, 1,000, 1,400 mg. The series is classed as in vivo, human.
In series [4] the test system is ER. Kind of series: IHC of ER protein in baseline and on-treatment biopsies. The note with it: on-treatment (cycle 2 or 3, day 8) vs baseline biopsies. It is filed as in vivo, human. The method, boiled down: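 Baseline and on-treatment tumour biopsies (cycle 2 or 3, day 8) were stained for ER by IHC in one laboratory and scored by one pathologist. H-score (0–300) = 3×% strong-intensity nuclei + 2×% intermediate + 1×% weak nuclei among tumour cells. Paired samples only.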

Series [5] has as its system ER+/HER2− advanced or metastatic breast cancer. Description: Antitumor activity by RECIST v1.1. It is filed as in vivo, human.
Series [6] concerns PIK3CA/AKT1 mutations in ctDNA. Kind of series: ctDNA BEAMing digital PCR, PIK3CA/AKT1 mutant allele frequency. It is filed as in vivo, human. The following applies: first postbaseline ctDNA sample (cycle 3 day 1 or end-of-treatment). An outline of the steps: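 Hotspot mutations were measured in plasma ctDNA by BEAMing digital PCR: AKT1 E17K and PIK3CA C420R, E542K, E545G/K, Q546K, M1043I, H1047L/R/Y. Mutant allele fraction at baseline was compared with the first available post-baseline sample (cycle 3 day 1 or end of treatment) in paired samples.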

For another series, the system named is ESR1 mutations in ctDNA. Description: FACT next-generation sequencing ctDNA assay. The series is classed as in vivo, human. The following applies: 1,400 mg; vs 52% pretreatment.
Series [7] relates to ESR1 mutant and wild-type patient-derived xenograft models of ER+ breast cancer. The note with it: preclinical, cited from earlier work.
Series [8] relates to ER. The following applies: preclinical studies; cited from earlier work.
Series [9] relates to advanced ER-positive HER2-negative breast cancer. The note with it: cited from earlier work.
Setting [10] is: N = 42, considered related to study drug, any grade.
[11] abbreviates: N = 42, considered related to study drug, grade 3.
[12] abbreviates: N = 42, regardless of causality, any grade.
Where [13] appears, read: N = 42, regardless of causality, grade 3.

Where “and” joins values, the source holds several entries; their conditions need not be identical. Equal values may be shown once. Entries after “also recorded” stand apart in the source; their conditions may differ. Read-outs that look alike come from different tables or passages of the source.

In the case of `CC/C(=C(/c1ccc(/C=C/C(=O)O)cc1)c1ccc2[nH]ncc2c1)c1ccc(F)cc1Cl` [GDC-0810, reference compound], in the series with ER [1], the ER antagonist/agonist profile result is on record as “partial agonism”.

Regarding `CC1=C(c2cccc(O)c2)[C@H](c2ccc(OCCN3CC(CF)C3)cc2)Oc2ccc(O)cc21` [GDC-0927], in [2] (N = 42), the “AEs leading to withdrawal” value is “no reports and None”; the Deaths entry is “no deaths; also recorded: no reports”; the “Dose modifications due to AEs” value was “no dose modifications”; the “Grade 4 or grade 5 AEs” value is on record as “no grade 4 or grade 5 AEs; also recorded: no grade 4 or 5 AEs”. For the same molecule, the “Treatment-related serious adverse events (SAE)” value in [2] (N = 42) was “no reports”. In addition, in series [2] (N = 42, 600-1,400 mg once daily oral, regardless of causality, any grade), the “Patients with any adverse events” value is 37 n (%) and 37 (88) n (%). Moreover, in series [2] (setting [10]), the Constipation is 6 n (%) and 6 (14) n (%); the Diarrhea was 5 n (%) and 5 (12) n (%); the Fatigue was 5 n (%) and 5 (12) n (%); the Hot flush is 8 n (%) and 8 (19) n (%). In [2] (setting [10]), the Nausea was 8 n (%) and 8 (19) n (%); the “Patients with at least one adverse event” value is 30 n (%) and 30 (71) n (%); the “Total number of events” value turned out to be 109. Also, in series [2] (setting [11]), the Constipation is on record as 0 n (%), the Diarrhea was 0 n (%), the Fatigue is 0 n (%) and the Hot flush is 0 n (%). In [2] (setting [11]), the Nausea is 0 n (%), the “Patients with at least one adverse event” value is 0 n (%) and the “Total number of events” value was 0. In series [2] (setting [12]), the Anemia is 6 n (%) and 6 (14) n (%); the Arthralgia is 8 n (%) and 8 (19) n (%); the “Aspartate aminotransferase (AST) increased” value is 5 (12) n (%); the Asthenia is given as 5 (12) n (%). In [2] (setting [12]), the Back pain was 7 n (%) and 7 (17) n (%); the Constipation is 9 n (%) and 9 (21) n (%); the Cough was 5 (12) n (%); the Diarrhea is 9 n (%) and 9 (21) n (%). In [2] (setting [12]), the Fatigue is 8 n (%) and 8 (19) n (%); the Headache was 6 n (%) and 6 (14) n (%); the Hot flush was 8 n (%) and 8 (19) n (%); the Nausea was 14 n (%) and 14 (33) n (%). In addition, in series [2] (setting [12]), the Pain in extremity is 5 (12) n (%); the Vomiting was 7 n (%) and 7 (17) n (%). In series [2] (setting [13]), the Anemia is recorded as 0 n (%), the Arthralgia is listed as 0 n (%), the “Aspartate aminotransferase (AST) increased” value is 0 n (%) and the Asthenia is given as 1 (2) n (%). In [2] (setting [13]), the Back pain is 2 n (%) and 2 (5) n (%); the Constipation was 0 n (%); the Cough is given as 0 n (%); the Diarrhea was 0 n (%). Moreover, in series [2] (setting [13]), the Fatigue is 0 n (%), the Headache was 0 n (%), the Hot flush is 0 n (%) and the Nausea is 0 n (%). Moreover, in [2] (setting [13]), the Pain in extremity is 0 n (%), the “Patients with any adverse events” value was 9 (21) n (%) and the Vomiting is listed as 0 n (%). In addition, in series [2] (N = 42, seven patients), the “Patients with AEs that led to dose interruptions” value came to 17% and the “Patients with at least one SAE considered unrelated to GDC-0927” value worked out at 17%. For the same molecule, the “Patients with AEs of special interest (grade 2 deep vein thrombosis, grade 2 jugular vein thrombosis)” value in series [2] (N = 42, two patients, both considered unrelated) was determined as 5%. Moreover, the DLTs result in series [2] (day −7 through first cycle (35 days), 600-1,400 mg/day) is reported as “no reports of DLTs”. Further, in [2] (oral once daily, doses up to the MAD of 1,400 mg/day), the MTD result is reported as “not reached”. The “Reduction in FES uptake” value in the series on ER [3] is more than 90%. In the series with ER [4], the “Reduction in ER expression (ER protein, IHC), average” value is “approximately 40%”. The “Confirmed complete or partial responses” value in series [5] (N = 42) was “no complete or partial responses; also recorded: no confirmed CRs or PRs”. The “Patients with confirmed best overall response of non-CR/PD” value in series [5] (five patients, all at 1,400 mg) was determined as 14%. Further, the “Patients achieving clinical benefit” value in [5] (patients with baseline ctDNA ESR1 mutation(s), six of 22) was found to be 27%. Also, in series [5] (patients without detectable baseline ctDNA ESR1 mutations, 6 of 20), the “Patients achieving clinical benefit” value came out at 30%. The “Patients with decline in PIK3CA/AKT1 MAF” value in [6] is recorded as 8 of 13. For the same molecule, the “Prevalence of ESR1 mutations in on-treatment samples” value in the series with ESR1 mutations in ctDNA was 35%. Also, the “Tolerability at efficacious dose range” value in series [7] (10–100 mg/kg/day) is listed as “well tolerated”. In addition, the “Antitumor activity in xenograft models” value in series [7] (ER+ breast cancer xenograft models) is given as “induces tumor regression; also recorded: dose-dependent antitumor activity”. Moreover, the “In vivo efficacious dose range” value in series [7] is 10 to 100 mg/kg/day. In the series with ER [1], the ER antagonist/agonist profile result is listed as “full antagonist profile” and the ER degradation entry is listed as “ER degradation in all ER^+ cell lines tested”. Also, the “ER agonism in the uterus” value in the series on ER [8] is given as “lacked ER agonism”.

`C[C@@H]1Cc2c(ccc3[nH]ncc23)[C@@H](c2ccc(NC3CN(CCCF)C3)cn2)N1CC(F)(F)F` [camizestrant]: the “Median PFS” value in series [9] (SERENA-2, camizestrant 75 mg) is on record as 7.2 months; in [9] (SERENA-2, camizestrant 150 mg) it was 7.7 months.

On to `C[C@]12CC[C@@H]3c4ccc(O)cc4C[C@@H](CCCCCCCCC[S+]([O-])CCCC(F)(F)C(F)(F)F)[C@H]3[C@@H]1CC[C@@H]2O` (stereo partly drawn) [fulvestrant], for which, in [9] (SERENA-2, patients treated with fulvestrant), the “Median PFS” value was 3.7 months.
